# Measured values of several laboratories.
# Lines come from different studies, so protocols differ.
# FLT3: Receptor-type tyrosine-protein kinase FLT3 (FLT3, Homo sapiens, UniProt P36888)
# FLT3 N841I: Receptor-type tyrosine-protein kinase FLT3 (FLT3, Homo sapiens, UniProt P36888, N841I)
Compound,target,observed,action,method,concentration,quantity,result
C#Cc1n[nH]c2c(-c3cn([C@@H](C)c4ccccc4)c(=O)[nH]c3=O)cc(F)cc12,FLT3,enzyme activity,inhibitor,,0.1 µM,inhibition,4.9%
Cc1nn(C)cc1-c1nc2c(N3CCN(Cc4ccc(Cl)cc4)CC3)c(Cl)cnc2[nH]1,FLT3 N841I,binding,,competition with immobilised ligand,1 µM,remaining binding,0%
COc1ncccc1-c1cnn2ccc(N3CCN(C(=O)OC(C)C)CC3)nc12,FLT3,binding,,competition with immobilised ligand,1 µM,remaining binding,100%
C#Cc1n[nH]c2c(-c3cn(C(C)c4ccccn4)c(=O)[nH]c3=O)cc(F)cc12 (centres unmarked),FLT3,enzyme activity,inhibitor,,1 µM,inhibition,8%
Nc1ncc(-c2nc(N3CCOCC3)nc(N3CCOCC3)n2)c(C(F)F)n1,FLT3 N841I,binding,,competition with immobilised ligand,10 µM,remaining binding,46%
O=c1[nH]c2ccccc2n1C1CCN(Cc2ccc(-c3[nH]c4cc5ncnc5cc4nc3-c3ccccc3)cc2)CC1,FLT3,cell-free assay,,,0.5 µM,remaining signal,94.6%
Cn1cc(-c2cc(F)cc(N3CCn4c(cc5c4CCCC5)C3=O)c2CO)cc(Nc2ccc(N3CCN(C4COC4)CC3)cn2)c1=O,FLT3,enzyme activity,inhibitor,,0.1 µM,inhibition,12%
N#CC1(c2ccccn2)CCN(Cc2cc(C(=O)O)c(=O)n3ccccc23)CC1,"Receptor-type tyrosine-protein kinase FLT3 (FLT3, Homo sapiens, UniProt P36888, F691L/ITD)",cell-free assay,,competition with immobilised ligand,1 µM,remaining binding,100%
CC(C)(C)c1cc(C=C(C#N)C#N)cc(Br)c1O,FLT3,enzyme activity,inhibitor,,0.5 µM,remaining activity,102%
Cn1cncc1[C@@](O)(COc1ccc(C#N)cc1-c1ccc(OC(F)(F)F)cc1)c1ccc(C#N)cc1,"Receptor-type tyrosine-protein kinase FLT3 (FLT3, Homo sapiens, UniProt P36888, ITD)",cell-free assay,,competition with immobilised ligand,1 µM,remaining binding,89%
Cn1cc(-c2cccc(N3CCc4c(sc5c4CC(C)(C)C5)C3=O)c2CO)cc(Nc2ccncn2)c1=O,FLT3,enzyme activity,inhibitor,,1 µM,inhibition,-6%
